Data reported in ChEMBL document CHEMBL1127542, “Inhibitors of acyl-CoA:cholesterol O-acyl transferase (ACAT) as hypocholesterolemic agents. 8. Incorporation of amide or amine functionalities into a series of disubstituted ureas and carbamates. Effects on ACAT inhibition in vitro and efficacy in vivo” (J Med Chem, 1994).

Key:
Rattus norvegicus = organism: Rattus norvegicus; experiment: Percent change in total cholesterol in cholic acid (0.5%)-cholesterol (1.5%)-peanut oil (5.5%)-fed rats; format: functional
In short: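 Acute screen: rats given a single gavage dose, 50 mg/kg standard unless noted, suspended in carboxymethylcellulose plus Tween-20 in water, then a single high-fat, high-cholesterol meal (0.5% cholic acid, 1.5% cholesterol, 5.5% peanut oil). Overnight rise in plasma total cholesterol measured as % change versus control. Stomachs checked for food. ANOVA with Fisher's multiple range test, p<0.05.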

[1] = target: Sterol O-acyltransferase 1 (Oryctolagus cuniculus); experiment: In vitro inhibition of rabbit intestinal acyl coenzyme A:cholesterol acyltransferase using [1-14C]oleolyl-CoA

Compound	Change (Rattus norvegicus)	IC50 [1]
CCCCCCC(=O)NC(COC(=O)Nc1c(C(C)C)cccc1C(C)C)c1ccccc1 (stereo in doubt; 34a(-))	-2%	570 nM
CC(C)c1cccc(C(C)C)c1NC(=O)NCC(NCc1ccncc1)c1ccccc1 (single isomer, unassigned; (+))	-19%	1200 nM
CC(C)c1cccc(C(C)C)c1NC(=O)NCC(NC(=O)c1ccc2ccccc2[n+]1[O-])c1ccccc1 (stereo unspecified)	-21%	150 nM
CCCCCCCCCCNC(CNC(=O)Nc1c(C(C)C)cccc1C(C)C)c1ccccc1 (racemic)	-38%	83 nM
CC(C)c1cccc(C(C)C)c1NC(=O)NCC(NCC1CC1)c1ccccc1 (single isomer, unassigned; (-))	-51%	64 nM
CC(C)c1cccc(C(C)C)c1NC(=O)OCC(NCc1ccc(N(C)C)cc1)c1ccccc1.Cl (stereo unspecified)	-23%	
CCCCCCNC(CNC(=O)Nc1c(C(C)C)cccc1C(C)C)c1ccccc1 (racemic)	-41%	49 nM
COc1ccc(C(=O)NC(C)(C)CNC(=O)Nc2c(C(C)C)cccc2C(C)C)cc1	-9%	
CC(C)c1cccc(C(C)C)c1NC(=O)NCC(NCc1ccccn1)c1ccccc1 (stereo unspecified)	-15%	140 nM
CC(C)c1cccc(C(C)C)c1NC(=O)NCC(NCc1ccco1)c1ccccc1 (single isomer, unassigned; (-))	-18%	48 nM
CCCCCCCCCCCC(=O)NC(COC(=O)Nc1c(C(C)C)cccc1C(C)C)c1ccccc1 (stereo unspecified)	-16%	200 nM
CC(C)c1cccc(C(C)C)c1NC(=O)NCC(Cc1ccccc1)NCc1ccccc1O (stereo unspecified)	-37%	410 nM
COc1ccc(CNC(CCSC)CNC(=O)Nc2c(C(C)C)cccc2C(C)C)cc1 (single isomer, unassigned; (+))	-31%	490 nM
CC(C)c1cccc(C(C)C)c1NC(=O)NCC(NCc1cccc([N+](=O)[O-])c1)c1ccccc1 (single isomer, unassigned; (-))	-32%	45 nM
CC(C)c1cccc(C(C)C)c1NC(=O)NCC(NC(=O)c1ccccn1)c1ccccc1 (stereo unspecified)	-24%	80 nM
CC(C)c1cccc(C(C)C)c1NC(=O)NCC(NCc1ccc(N(C)C)cc1)c1ccccc1 (single isomer, unassigned; (-))	-45%	150 nM
CC(C)c1cccc(C(C)C)c1NC(=O)NCC(NCc1ccc(N(C)C)cc1)c1ccccc1 (stereo in doubt; 9n(+))	-56%	60 nM
COc1ccc(C(=O)NC(C)(CNC(=O)Nc2c(C(C)C)cccc2C(C)C)c2ccccn2)cc1 (racemic)	-23%	610 nM
CC(C)c1cccc(C(C)C)c1NC(=O)NCC(NCc1ccco1)c1ccccc1 (single isomer, unassigned; (+))	-23%	99 nM
CCCCCCCCCCCC(=O)NC(CNC(=O)Oc1c(C(C)C)cccc1C(C)C)c1ccccc1 (single isomer, unassigned; (-))	25%	51 nM
CC(C)c1cccc(C(C)C)c1NC(=O)NCC(CN(C)Cc1ccccc1)c1ccccc1 (stereo unspecified)		> 10000 nM
CCCCCCC(=O)NC(COC(=O)Nc1c(C(C)C)cccc1C(C)C)c1ccccc1 (single isomer, unassigned; (+))		5100 nM
COc1ccc(CNC(CNC(=O)Nc2c(C(C)C)cccc2C(C)C)c2ccccc2)cc1 (stereo in doubt; 9m(+))	-36%	70 nM
CC(C)c1cccc(C(C)C)c1NC(=O)NC(CNC(=O)c1ccccc1)c1ccccc1 (stereo unspecified)		3600 nM
CCCCCCCCCCC(C)(C)C(=O)Nc1c(OC)cc(OC)cc1OC [CL-976]	-44%	
CC(C)c1cccc(C(C)C)c1NC(=O)NCC(CN(Cc1ccccc1)Cc1ccccc1)c1ccccc1 (stereo unspecified)		7600 nM
CC(C)c1cccc(C(C)C)c1NC(=O)OCC(NC(=O)OC(C)(C)C)c1ccccc1 (stereo unspecified)		2500 nM
